Measured values reported in ChEMBL document CHEMBL1156500, “Characterization of the metabolic activation of hepatitis C virus nucleoside inhibitor beta-D-2'-Deoxy-2'-fluoro-2'-C-methylcytidine (PSI-6130) and identification of a novel active 5'-triphosphate species” (J Biol Chem, 2007).
Active and inactive are the calls of the source. The calls are words filed in the database; no cut-off is given here.

Tests used:
Hepatitis C virus [1] = assay: Antiviral activity against HCV 1b Con1 in 2209-23 cells after 72 hrs by luciferase based replicon assay; assay type: functional, organism-based, Hepacivirus hominis; conditions: genotype 1b Con 1, 2209-23, 72 h
Procedure, shortened: (§1)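 Huh7-derived 2209-23 cells carrying a bicistronic genotype 1b Con1 subgenomic HCV replicon with a Renilla luciferase reporter of RNA replication. Cells were exposed to compound for 72 h, and dose-dependent reduction of luciferase activity was measured to give IC50.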

Hepatitis C virus [2] = assay: Antiviral activity against HCV 1b Con1 in 2209-23 cells upto 100 uM after 72 hrs by luciferase based replicon assay; assay type: functional, organism-based; conditions: Hepacivirus hominis, genotype 1b Con 1; procedure, shortened: as §1
Hepatitis C virus [3] = assay: Inhibition of RNA synthesis activity of […]; design: species or system Hepatitis C virus subtype 1b, Con1; conditions: for IC50: Hepatitis C virus, Con1
Hepatitis C virus [4] = assay: Inhibition of RNA synthesis activity of […] 1b Con1 replicase; design: species or system Hepatitis C virus subtype 1b
Procedure, shortened: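 Membrane-associated native replication complexes were isolated from 2209-23 replicon cells, with 20 μl reactions. One format used 2.5×10^6 cell equivalents for 60 min. The other used 3.1×10^6 cell equivalents for 90 min in 50 mM HEPES pH 7.5, 5 mM MgCl2, actinomycin D, 1 mM ATP/GTP/CTP, 0.4 μM [α-33P]UTP and a creatine phosphate regeneration system.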

Hepatocyte = assay: Drug uptake in human hepatocyte assessed as time needed for triphosphate to be reduced to half of maximum level; assay type: ADME, cell-based, Liver; conditions: hepatocytes
Procedure, shortened: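 Hepatocytes from 4 donors were loaded for 24 h with 2 μM 3H-drug (10 μCi/ml), washed, and placed in drug-free medium. Duplicate samples were taken 0–72 h later and analysed for triphosphates by radio-HPLC. Half-life came from a single-phase exponential decay fit, mean ± S.D. (n = 4).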

| IC50 (Hepatitis C virus [1]) | IC50 (Hepatitis C virus [3]) | IC50 (Hepatitis C virus [4]) | t1/2 (Hepatocyte) | Structure (SMILES) | Activity (Hepatitis C virus [2]) | Ki (Hepatitis C virus [3]) |
| --- | --- | --- | --- | --- | --- | --- |
| > 100 µM | – | – | – | C[C@@]1(F)[C@H](O)[C@@H](CO)O[C@H]1n1ccc(=O)[nH]c1=O | inactive | – |
| – | 0.52 µM | 1.19 µM | – | C[C@@]1(F)[C@H](O)[C@@H](COP(=O)(O)OP(=O)(O)OP(=O)(O)O)O[C@H]1n1ccc(=O)[nH]c1=O [GS-461203] | – | 0.141 µM |
| – | 0.13 µM | 0.34 µM | 4.7 h | C[C@@]1(F)[C@H](O)[C@@H](COP(=O)(O)OP(=O)(O)OP(=O)(O)O)O[C@H]1n1ccc(N)nc1=O [PSI-6130-TP] | – | 0.023 µM |
